From ChEMBL document CHEMBL4364341, “Radiosensitization of Head and Neck Squamous Cell Carcinoma (HNSCC) by a Podophyllotoxin” (ACS Med Chem Lett, 2019) come the findings set out here.

Structures are written as SMILES. Activity calls are given as the source filed them. The rule behind the calls is not given here.

In experiment [1] the test system is SCC-25. The experiment is described as follows: Antiproliferative activity against human SCC25 cells assessed as fractional inhibition at 5 uM after 6 days in absence of irradiation by MTT assay. The class given is functional. The method in brief:
(§1)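 FaDu or SCC-25 cells were grown in DMEM with 10% FBS at 37 °C and 5% CO2. They were seeded at 1000 cells/well in 96-well plates for 24 h, then dosed with compound (fresh DMSO stock diluted in medium) or vehicle. After 1 h, X-rays were given with a sliding 5 mm lead shield, so one plate held 0, 2.5, 5 and 10 Gy columns. After 6 days, MTT (0.5 mg/mL, 45 min) was added, then DMSO, and A570 was read. Values were normalised to the unirradiated vehicle control. Fractional inhibition = 1 − surviving fraction.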
In general terms: Tetrazolium dyes change colour on reduction, which living cells bring about.

Experiment [2] relates to SCC-25. The experiment is described as follows: Synergistic induction of cell cycle arrest in human SCC25 cells at 0.5 uM followed by irradiation with 5Gy IR incubated for 6 hrs by propidium iodide staining based flow cytometry. The class given is functional. In a few lines: (§2)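 FaDu or SCC-25 cells, untreated, given 5 Gy IR, drug, or drug plus 5 Gy. Cell-cycle distribution by propidium iodide staining and flow cytometry at 6 h and 24 h after treatment. G0/G1, S and G2/M fractions compared with control by t test.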

The subject of experiment [3] is FaDu. The experiment is described as follows: Synergistic antiproliferative activity against human FADU cells assessed as combination index at 5 uM preincubated for 1 hr followed by irradiation with 5 Gy IR and measured after 6 days by MTT assay. It is filed as functional. The method in brief:
(§3)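 Combination index was calculated by the Chou–Talalay median-effect method from the 6-day MTT viability data of the single-plate compound/X-ray (2.5, 5, 10 Gy) design. CI < 1 denotes synergy, CI = 1 additivity and CI > 1 antagonism.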

Experiment [4] has as its system SCC-25. Description: Synergistic induction of apoptosis in human SCC25 cells at 0.5 uM followed irradiation with 5Gy IR by annexin V FITC and propidium iodide staining based flow cytometry. The class given is functional, cell-based. The note with it: TDE = time-dependent effect. In a few lines:
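FaDu or SCC-25 cells, untreated, given 5 Gy IR, drug, or both. Apoptotic cells measured by annexin V flow cytometry 48 h after treatment. Percentage compared with control by t test.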
In general terms: A flow cytometer gives signals particle by particle.

In experiment [5] the test system is FaDu. Description: Synergistic antiproliferative activity against human FADU cells assessed as combination index at 0.05 uM preincubated for 1 hr followed by irradiation with 10 Gy IR and measured after 6 days by MTT assay. It is filed as functional. In a few lines:
as §3

The test system of experiment [6] is SCC-25. The experiment is described as follows: Selectivity ratio of IC50 for antiproliferative activity against human SCC25 cells assessed as reduction in colony formation unit to IC50 for antiproliferative activity against human SCC25 cells assessed as reduction in colony formation unit followed by irradiation with 5 Gy IR. It is filed as functional.
For experiment [7], the system named is SCC-25. The experiment is described as follows: Induction of cell cycle arrest in human SCC25 cells at 0.5 uM by propidium iodide staining based flow cytometry. It is filed as functional. In a few lines:
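Cell-cycle distribution was measured by propidium iodide staining and flow cytometry. Readings were taken 6 and 24 h after compound alone, 5 Gy IR alone, or the combination, against control.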

The target in experiment [8] is T1, Nuclear factor erythroid 2-related factor 2 (Homo sapiens) (UniProt Q16236).
T1 sequence (whole entry): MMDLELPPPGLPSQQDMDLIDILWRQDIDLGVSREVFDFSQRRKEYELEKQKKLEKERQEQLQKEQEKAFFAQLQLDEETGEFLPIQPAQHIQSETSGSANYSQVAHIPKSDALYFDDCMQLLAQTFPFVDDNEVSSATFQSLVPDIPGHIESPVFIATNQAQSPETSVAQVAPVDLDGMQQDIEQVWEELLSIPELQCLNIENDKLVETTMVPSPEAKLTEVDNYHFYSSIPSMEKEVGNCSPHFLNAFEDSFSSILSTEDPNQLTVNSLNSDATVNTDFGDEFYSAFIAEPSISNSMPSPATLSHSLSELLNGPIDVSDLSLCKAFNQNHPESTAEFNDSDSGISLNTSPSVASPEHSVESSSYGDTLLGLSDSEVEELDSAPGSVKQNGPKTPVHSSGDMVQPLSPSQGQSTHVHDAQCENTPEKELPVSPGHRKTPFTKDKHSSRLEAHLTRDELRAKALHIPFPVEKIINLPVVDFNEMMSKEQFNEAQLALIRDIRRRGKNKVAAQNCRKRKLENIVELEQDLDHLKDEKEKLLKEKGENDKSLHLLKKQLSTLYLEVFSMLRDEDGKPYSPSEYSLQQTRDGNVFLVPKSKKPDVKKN
The experiment is described as follows: Inhibition of Nrf2 in human FADU cells at 0.5 uM incubated for 48 hrs by immunofluorescence analysis. The class given is cell-based. In a few lines:
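FaDu cells received compound, 5 Gy IR, or both, and Nrf2 was imaged by immunofluorescence 48 h later.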

In experiment [9] the test system is FaDu. Description: Synergistic antiproliferative activity against human FADU cells assessed as combination index at 0.5 uM preincubated for 1 hr followed by irradiation with 10 Gy IR and measured after 6 days by MTT assay. It is filed as functional. The method in brief: as §3
Experiment [10] concerns SCC-25. The experiment is described as follows: Antiproliferative activity against human SCC25 cells assessed as fractional inhibition at 0.005 uM after 6 days in absence of irradiation by MTT assay. The class given is functional. The method in brief:
as §1

For experiment [11], the system named is SCC-25. The experiment is described as follows: Inhibition of cell migration in human SCC25 cells at 0.5 uM incubated for 12 and 24 hrs by microscopic analysis. The class given is functional, cell-based. In a few lines: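 Scratch assay: 10^5 cells/well were grown to confluence in 12-well plates, with mitomycin C to block proliferation. Cells were treated with compound for 24 h, with or without 5 Gy IR, then scratched with a pipette tip, washed with PBS and given fresh medium. Imaging was at 0, 6, 12 and 24 h. % migration = gap decrease relative to the 0 h gap.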

The test system of experiment [12] is FaDu. Description: Synergistic induction of cell cycle arrest in human FADU cells assessed as decrease in accumulation at G0/G1 phase at 0.5 uM followed irradiation with 5Gy IR incubated for 24 hrs by propidium iodide staining based flow cytometry. It is filed as functional. The method in brief:
as §2

Experiment [13] relates to FaDu. The experiment is described as follows: Synergistic induction of cell cycle arrest in human FADU cells assessed as decrease in cyclin B1 at 0.5 uM followed by irradiation with 5 Gy IR incubated for 48 hrs by immunoblot analysis. It is filed as functional, cell-based. The method in brief: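 FaDu cells received drug, 5 Gy IR, or both; vehicle-only controls. Lysates collected after 48 h and immunoblotted with primary antibodies to NRF2, cyclin B1, CDK1, Bax and Bcl-2. Membranes stripped and reprobed for beta-actin as loading control.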
For orientation: In western blotting, separated proteins are transferred to a membrane and probed.

Experiment [14] concerns FaDu. The experiment is described as follows: Synergistic antiproliferative activity against human FADU cells assessed as fractional inhibition at 0.005 uM preincubated for 1 hr followed by irradiation with 10 Gy IR and measured after 6 days by MTT assay (reference value: 0.388). The class given is functional. In a few lines: as §1
Experiment [15] deals with SCC-25. The experiment is described as follows: Synergistic antiproliferative activity against human SCC25 cells assessed as reduction in colony formation unit followed by irradiation with 5 Gy IR and measured after 10 to 14 days by crystal violet staining based assay. It is filed as functional, cell-based.
Experiment [16] deals with FaDu. The experiment is described as follows: Synergistic antiproliferative activity against human FADU cells assessed as combination index at 0.5 uM preincubated for 1 hr followed by irradiation with 5 Gy IR and measured after 6 days by MTT assay. It is filed as functional. In a few lines:
as §3

Experiment [17] deals with SCC-25. Description: Antiproliferative activity against human SCC25 cells assessed as fractional inhibition at 0.05 uM after 6 days in absence of irradiation by MTT assay. The class given is functional. In a few lines: as §1

As to `COc1ccc2c(c1)N(CCO)C1=C(C(=O)OC1)C2c1ccccc1` (configuration not stated), the “fractional inhibitory concentration index (FICI)” value is given as 0.744 in [1], 0.009 in experiment [10], 0.346 in [14] and 0.005 in [17]. In addition, the outcome in [2] and in experiment [7] was inactive. Besides, the CI came out at 0.324 in experiment [3], 0.572 in experiment [5], 0.319 in [9] and 0.603 in experiment [16]. For the same compound, the Activity entry in experiment [4] was “Tde”. Further, the “Ratio IC50” value in [6] was 2. In addition, the inhibition result in [8] is “Active”. The inhibition result in experiment [11] is “inactive”. Further, the outcome in experiment [12] and in experiment [13] was Active. For the same compound, the inhibition entry in [15] is “Dose-dependent effect”.
